Data set [1] has as its target T1, Retinoic acid receptor RXR-alpha (Homo sapiens, UniProt P19793).
T1 sequence (P19793 whole entry): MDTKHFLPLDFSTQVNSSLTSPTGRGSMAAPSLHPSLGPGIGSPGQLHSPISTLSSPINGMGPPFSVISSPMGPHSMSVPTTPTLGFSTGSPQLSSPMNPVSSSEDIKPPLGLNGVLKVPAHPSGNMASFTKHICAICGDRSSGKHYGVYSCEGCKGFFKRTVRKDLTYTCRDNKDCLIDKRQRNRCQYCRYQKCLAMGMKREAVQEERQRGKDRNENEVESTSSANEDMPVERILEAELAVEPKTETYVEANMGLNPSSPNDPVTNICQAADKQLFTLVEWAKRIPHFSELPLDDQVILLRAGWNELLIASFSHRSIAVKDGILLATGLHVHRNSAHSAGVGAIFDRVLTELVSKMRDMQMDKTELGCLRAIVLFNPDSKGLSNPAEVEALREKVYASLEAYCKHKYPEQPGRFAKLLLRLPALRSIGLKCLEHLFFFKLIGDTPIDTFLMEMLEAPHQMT
The data set can be described thus: Partial agonist activity at RXRalpha (unknown origin) expressed in COS1 cells after 18 hrs by luciferase reporter gene assay. It counts as cell-based, COS-1. The method, boiled down:
(§1)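 COS-1 cells in DMEM with 10% FBS at 37 °C, 5% CO2, transfected with RXRα, an RXR-response-element luciferase reporter and a SEAP background vector. Cells were seeded at about 2.0 × 10⁴ per well with compound (DMSO below 1%) for 18 h. Luciferase was normalized to SEAP and expressed relative to 1 μM reference RXR full agonist as 100%. EC50 came from full dose-response curves. Triplicates, at least three experiments.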
(In a reporter assay the amount or activity of a reporter protein is the signal.)

The target in data set [2] is T2, Retinoic acid receptor RXR-alpha (Homo sapiens) (UniProt P19793).
T2 sequence (whole entry): T1 sequence (P19793 whole entry)
The data set can be described thus: Transactivation of RXRalpha (unknown origin) expressed in COS1 cells at 10 uM after 18 hrs by luciferase reporter gene assay relative to bexarotene. As to conditions: COS-1. The class given is cell-based. The method, boiled down:
as §1

In data set [3] the test system is Mus musculus. Briefly: Toxicity in ICR mouse assessed as change in renal function parameters at 30 mg/kg/day, po for 7 days. The class given is organism-based. Also noted: route oral. The note with it: in vivo, 168 h. In short, it runs like this:
(§2)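 Male ICR mice, 6−7 weeks old, four per cage, grouped by body weight. Oral 30 mg/kg or vehicle (1% ethanol/0.5% CMC in water, 10 mL/kg) once daily for 7 days, body weight recorded daily. After overnight fasting, mice were weighed under ether, and liver was removed and weighed. Serum was analysed on a dry-chemistry analyser for TG, TCHO, ALP, CRE, BUN and other markers. n = 7−23, ANOVA.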

The target in data set [4] is T2, Retinoic acid receptor RXR-alpha (Homo sapiens). The data set can be described thus: Transactivation of RXRalpha (unknown origin) expressed in COS1 cells at 1 uM after 18 hrs by luciferase reporter gene assay relative to bexarotene. It counts as cell-based. As to conditions: COS-1. The method, boiled down: as §1
For data set [5], the system named is Mus musculus. The data set can be described thus: Toxicity in ICR mouse assessed as weight gain at 30 mg/kg/day, po for 7 days relative to control. Also noted: route oral. The class given is organism-based. As to conditions: in vivo, 168 h. In short, it runs like this: as §2
Data set [6] has as its system Mus musculus. The data set can be described thus: Toxicity in ICR mouse assessed as increase in blood triglyceride level at 30 mg/kg/day, po for 7 days. It counts as organism-based. Also on record: route oral. As to conditions: in vivo, 168 h. The method, boiled down:
as §2

Data set [7] has as its target T2, Retinoic acid receptor RXR-alpha (Homo sapiens). Briefly: Transactivation of RXRalpha (unknown origin) expressed in COS1 cells at 0.1 uM after 18 hrs by luciferase reporter gene assay relative to bexarotene. It counts as cell-based. The note with it: COS-1. The method, boiled down:
as §1

For data set [8] the target is unchanged. Briefly: Partial agonist activity at RXRalpha (unknown origin) expressed in COS1 cells after 18 hrs by luciferase reporter gene assay relative to bexarotene. The class given is cell-based. The note with it: COS-1. In short, it runs like this:
as §1

In data set [9] the test system is Mus musculus. Briefly: Toxicity against KKAy mouse assessed as creatinine level at 10 mg/kg/day, po for 14 days (reference value: 0.2 mg/dl). The class given is organism-based. Also on record: route oral. As to conditions: in vivo, 336 h.
For data set [10], the system named is Mus musculus. The data set can be described thus: Toxicity against KKAy mouse assessed as plasma gammaGTP level at 10 mg/kg/day, po for 14 days (reference value: 5.8 +/- 0.6 IU). It counts as organism-based. Also noted: route oral. As to conditions: in vivo, 336 h.
The subject of data set [11] is Mus musculus. The data set can be described thus: Toxicity against KKAy mouse assessed as plasma ALT level at 10 mg/kg/day, po for 14 days (reference value: 17.6 +/- 0.9 IU). It counts as organism-based. Also noted: route oral. The note with it: in vivo, 336 h.
In data set [12] the test system is Mus musculus. Briefly: Toxicity against KKAy mouse assessed as plasma ALP level at 10 mg/kg/day, po for 14 days (reference value: 358.2 +/- 43.1 IU). The class given is organism-based. Also on record: route oral. The note with it: in vivo, 336 h.
The subject of data set [13] is Mus musculus. Briefly: Toxicity against KKAy mouse assessed as plasma AST level at 10 mg/kg/day, po for 14 days (reference value: 49.6 +/- 2.3 IU). The class given is organism-based. Also noted: route oral. The note with it: in vivo, 336 h.
Data set [14] deals with Mus musculus. Briefly: Toxicity against KKAy mouse assessed as total cholesterol level at 10 mg/kg/day, po for 14 days (reference value: 153.2 +/- 11.1 mg/dL). The class given is organism-based. Also on record: route oral. As to conditions: in vivo, 336 h.
Data set [15] has as its system Mus musculus. The data set can be described thus: Toxicity against KKAy mouse assessed as blood urea nitrogen level at 10 mg/kg/day, po for 14 days (reference value: 21.9 +/- 1.1 mg/dL). It counts as organism-based. Also noted: route oral. As to conditions: in vivo, 336 h.
In data set [16] the test system is Mus musculus. The data set can be described thus: Toxicity against KKAy mouse assessed as plasma triglyceride level at 10 mg/kg/day, po for 14 days (reference value: 122.4 +/- 11.0 mg/dL). It counts as organism-based. Also noted: route oral. As to conditions: in vivo, 336 h.

This is an account of results in ChEMBL document CHEMBL2331224 (J Med Chem, 2013).

Turning to `Cc1cc2c(cc1-n1c(C)nc3cc(C(=O)O)ccc31)C(C)(C)CCC2(C)C`, in data set [1], the EC50 (usually the concentration at which the effect is half-maximal) came to 367 nM. Besides, the values for the Efficacy in [2], in data set [4] and in [7] were 80%, 70% and 28%, respectively. In addition, the Activity result with Mus musculus [3], in the data set on Mus musculus [5] and in the data set with Mus musculus [6] was “Non-toxic” in each case. Also, the Emax (in general, the greatest response seen or fitted, relative to the assay's reference) in data set [8] came to 94%.

Molecule `Cc1cc2c(cc1-n1ccc3cc(C(=O)O)ccc31)C(C)(C)CCC2(C)C` showed an EC50 in data set [1] of 83 nM. The Efficacy in [2] stood at 77%; in data set [4], 67%; in data set [7], 45%. For the same molecule, the Emax in [8] stood at 73%.

In data set [1], `Cc1cc2c(cc1-n1cnc3cc(C(=O)O)ccc31)C(C)(C)CCC2(C)C` yielded an EC50 of 633 nM. Moreover, the Efficacy in [2] was 72%; in data set [4], 52%; in data set [7], less than 5%. In addition, the Emax in data set [8] turned out to be 75%.

As to `Cc1cc2c(cc1-n1c(=O)[nH]c3cc(C(=O)O)ccc31)C(C)(C)CCC2(C)C`, the figures for the Efficacy in [2], in [4] and in data set [7] were 22%, less than 5% and less than 5%, respectively.

For the molecule `CCc1ccc(CCOc2ccc(CC3SC(=O)NC3=O)cc2)nc1` (centres undefined) [PIOGLITAZONE], the Activity in the data set on Mus musculus [9] is 0.2 mg/dL; in the data set with Mus musculus [10], 7.3 IU; in the data set with Mus musculus [11], 21.3 IU; in the data set with Mus musculus [12] it was 395.7 IU; in the data set on Mus musculus [13], 45.3 IU; with Mus musculus [14], 147.3 mg/dL. The Activity is 22.2 mg/dL in the data set with Mus musculus [15] and 124 mg/dL in the data set on Mus musculus [16].

As for `Cc1cc2c(cc1-n1c(=S)[nH]c3cc(C(=O)O)ccc31)C(C)(C)CCC2(C)C`, the Efficacy in [2] was 37%; in data set [4], less than 5%; in data set [7] it was less than 5%.

In data set [1], `Cc1cc2c(cc1-n1c(N)nc3cc(C(=O)O)ccc31)C(C)(C)CCC2(C)C` returned an EC50 of 155 nM. In addition, the Efficacy in [2] was 96%; in data set [4] it was 35%; in [7], less than 5%. In data set [8], this molecule showed an Emax of 103%.

As for `CCN(c1ccc2c(c1)C(C)(C)CCC2(C)C)c1ccc(C(=O)O)cn1`, the concentration for a half-maximal effect (EC50) in data set [1] was 3.8 nM. In addition, the Efficacy in data set [2] was 98%; in data set [4] it was 96%; in [7] it was 86%. In addition, the Activity result with Mus musculus [3], with Mus musculus [5] and with Mus musculus [6] was “Non-toxic” in each case.
